ChEMBL document CHEMBL1926502, “The discovery of UK-369003, a novel PDE5 inhibitor with the potential for oral bioavailability and dose-proportional pharmacokinetics” (Bioorg Med Chem, 2012)
Values after ≈ are worked out from the molar mass of the structure shown.

Columns and labels:
[1] = Lipophilicity, log D of the compound at pH 7.4; format: physicochemical; conditions: buffer
[2] = target: cGMP-specific 3',5'-cyclic phosphodiesterase (Homo sapiens, UniProt O76074); assay: Inhibition of human PDE5 isolated from corpus cavernosum after 30 to 60 mins by scintillation counting method
[3] = Half life in human liver microsomes; format: ADME, Microsome
[4] = Apparent permeability from apical to basolateral side of human Caco2 cells at 25 uM; format: ADME, cell-based; conditions: Caco-2
Homo sapiens [5] = organism: Homo sapiens; assay: Selectivity ratio of IC50 for PDE6 to IC50 for human PDE5
How it was run: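 PDE5 was prepared from human corpus cavernosum and cone PDE6 from dog retina (anion-exchange fraction). IC50s came from concentration–response curves in a scintillation proximity assay with [3H]/unlabelled cGMP (1:3) at about 1/3 Km, so IC50 = Ki. Buffer was 20 mM Tris-HCl pH 7.4, 5 mM MgCl2, 1 mg/mL BSA; 30–60 min at 30 °C, <30% turnover. Ratio = PDE6 IC50/PDE5 IC50.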

Caco-2 = assay: Efflux ratio of apparent permeability from apical to basolateral to basolateral to apical side of human Caco2 cells; format: ADME, cell-based
How it was run: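 Caco-2 cell monolayers; flux measured in both directions, and the efflux ratio is taken as apical→basolateral flux divided by basolateral→apical flux.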

[6] = Cmax in human at 1.43 mg/kg, po; format: ADME, organism-based; parameters: dose 1.43 mg/kg, route oral; conditions: in vivo
[7] = Elimination half life in dog at 0.5 mg/kg, iv and 1 mg/kg, po; format: ADME, organism-based, Canis lupus familiaris; conditions: in vivo, read-out: beta t1/2 (converted)
[8] = Tmax in human at 1.43 mg/kg, po; format: ADME, organism-based; parameters: dose 1.43 mg/kg, route oral; conditions: in vivo
[9] = Clearance in rat at 1 mg/kg, iv; format: ADME, organism-based; parameters: dose 1 mg/kg, route intravenous; conditions: in vivo
[10] = Elimination half life in rat at 1 mg/kg, iv and 2 mg/kg, po; format: ADME, organism-based; conditions: in vivo, read-out: beta t1/2 (converted)
[11] = Aqueous solubility of the compound in 0.2 M lactate buffer at pH 4.3; format: physicochemical
[12] = Clearance in dog at 0.5 mg/kg, iv; format: ADME, organism-based, Canis lupus familiaris; parameters: dose 0.5 mg/kg, route intravenous; conditions: in vivo
Homo sapiens [13] = assay: Oral bioavailability in human at 1.43 mg/kg; format: ADME, organism-based; conditions: in vivo
[14] = Oral bioavailability in dog at 1 mg/kg; format: ADME, organism-based, Canis lupus familiaris; conditions: in vivo
[15] = Volume of distribution in human at 0.43 mg/kg, iv; format: ADME, organism-based; parameters: dose 0.43 mg/kg, route intravenous; conditions: in vivo
[16] = Elimination half life in human at 0.43 mg/kg, iv; format: ADME, organism-based; parameters: dose 0.43 mg/kg, route intravenous; conditions: in vivo, read-out: beta t1/2 (converted)
[17] = Oral bioavailability in rat at 2 mg/kg; format: ADME, organism-based; conditions: in vivo
[18] = Aqueous solubility of the compound at pH 6.7; format: physicochemical; conditions: buffer
[19] = Volume of distribution in dog at 0.5 mg/kg, iv and 1 mg/kg, po; format: ADME, organism-based, Canis lupus familiaris; conditions: in vivo
[20] = Volume of distribution in rat at 1 mg/kg, iv and 2 mg/kg, po; format: ADME, organism-based; conditions: in vivo
Homo sapiens [21] = assay: AUC in human at 1.43 mg/kg, po; format: ADME, organism-based, Plasma; parameters: dose 1.43 mg/kg, route oral; conditions: in vivo
How it was run: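 Human pharmacokinetic study. The oral arm was given at 1.43 mg/kg, and a separate intravenous arm at 0.43 mg/kg. AUC (ng h/ml) was derived from the oral dosing, alongside Cmax, Tmax and oral bioavailability.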

IC50 [2] [nM]	Ratio IC50 (Homo sapiens [5])	Structure (SMILES)	other results
0.78	209	CCCCOc1ncc(S(=O)(=O)N2CCN(CC)CC2)cc1-c1nc2c(CC)n(C3CN(C)C3)nc2c(=O)[nH]1	logD [1]: 2.8; half-life [3]: 74 min; Papp A→B at 25 µM [4]: 6 ×10⁻⁶ cm/s; Ratio (Caco-2): 4
1.53	306	CCc1c2nc(-c3cc(S(=O)(=O)N4CCN(CC)CC4)cnc3OCCOC)[nH]c(=O)c2nn1CCOC	logD [1]: 1.4; half-life [3]: 70 min; Papp A→B at 25 µM [4]: 9 ×10⁻⁶ cm/s; Ratio (Caco-2): 4.2
	55	CCOc1ncc(S(=O)(=O)N2CCN(CC)CC2)cc1-c1nc2c3n(nc2c(=O)[nH]1)CCCC3C (single isomer, unassigned; (-)) [listing 1 of 2 here]	
	149	CCN1CCN(S(=O)(=O)c2cnc(OCCOC)c(-c3nc4c5n(nc4c(=O)[nH]3)CCCC5C)c2)CC1 (single isomer, unassigned; (+)) [listing 1 of 2 here]	
1.83	170	CCCn1nc2c(=O)[nH]c(-c3cc(S(=O)(=O)N4CCN(CC)CC4)cnc3OCCOC)nc2c1CC	
0.31	100	CCCCOc1ncc(S(=O)(=O)N2CCN(CC)CC2)cc1-c1nc2c(CC)n(C3CCN(S(C)(=O)=O)CC3)nc2c(=O)[nH]1	
1.04	331	CCc1c2nc(-c3cc(S(=O)(=O)N4CCN(CC)CC4)cnc3OCCOC)[nH]c(=O)c2nn1CC(C)C	logD [1]: 2.8; half-life [3]: 11 min; Papp A→B at 25 µM [4]: 24 ×10⁻⁶ cm/s; Ratio (Caco-2): 2.5
8.5	392	CCN1CCN(S(=O)(=O)c2cnc(OCCOC)c(-c3nc4c5n(nc4c(=O)[nH]3)CCCC5)c2)CC1	
1.27	210	CCc1c2nc(-c3cc(S(=O)(=O)N4CCN(CC)CC4)cnc3OCCOC)[nH]c(=O)c2nn1CCN1CCOCC1	logD [1]: 1.1; half-life [3]: 48 min; Papp A→B at 25 µM [4]: 2.8 ×10⁻⁶ cm/s; Ratio (Caco-2): 8
1.76	219	CCc1c2nc(-c3cc(S(=O)(=O)N4CCN(CC)CC4)cnc3OCCOC)[nH]c(=O)c2nn1C1CCC1	
0.26	153	CCc1c2nc(-c3cc(S(=O)(=O)N4CCN(CC)CC4)cnc3OCC3CC3)[nH]c(=O)c2nn1CCN1CCOCC1	
	490	CCN1CCN(S(=O)(=O)c2cnc(OCCOC)c(-c3nc4c5n(nc4c(=O)[nH]3)CCCC5C)c2)CC1 (single isomer, unassigned; (-)) [listing 1 of 2 here]	
1.01	189	CCc1c2nc(-c3cc(S(=O)(=O)N4CCN(CC)CC4)cnc3OCCOC)[nH]c(=O)c2nn1CC1CC1	
2.47	55	CCCOc1ncc(S(=O)(=O)N2CCN(CC)CC2)cc1-c1nc2c3n(nc2c(=O)[nH]1)CCCC3	
1	171	CCCCOc1ncc(S(=O)(=O)N2CCN(CC)CC2)cc1-c1nc2c(CC)n(CCN(C)C)nc2c(=O)[nH]1	logD [1]: 3; Papp A→B at 25 µM [4]: 2.8 ×10⁻⁶ cm/s; Ratio (Caco-2): 7
0.74	184	CCCCOc1ncc(S(=O)(=O)N2CCN(CC)CC2)cc1-c1nc2c(CC)n(C3CCN(C)CC3)nc2c(=O)[nH]1	
	842	CCCOc1ccc(S(=O)(=O)N2CCN(CC)CC2)cc1-c1nc2c(CC)n(Cc3ccccn3)nc2c(=O)[nH]1	
	125	CCOc1ncc(S(=O)(=O)N2CCN(CC)CC2)cc1-c1nc2c3n(nc2c(=O)[nH]1)CCCC3C (single isomer, unassigned; (+)) [listing 1 of 2 here]	

IC50 [2] [nM]	Ratio IC50 (Homo sapiens [5])	Structure (SMILES)	other results
1.23		CCOc1ncc(S(=O)(=O)N2CCN(CC)CC2)cc1-c1nc2c(CC)n(CCOC)nc2c(=O)[nH]1	logD [1]: 2.1; Cmax [6]: 205 ng/mL; half-life [7]: 126 min; Tmax [8]: 60 min; clearance [9]: 26.6 mL/min/kg; half-life [10]: 57 min; solubility [11]: > 14 mg/mL; clearance [12]: 16 mL/min/kg; F (Homo sapiens [13]): 34%; bioavailability [14]: 55%; half-life [3]: 28 min; Vd [15]: 2.8 L/kg; Papp A→B at 25 µM [4]: 16 ×10⁻⁶ cm/s; half-life [16]: 156 min; bioavailability [17]: 61%; solubility [18]: 100 mg/mL (≈ 192 mM); Vd [19]: 2.8 L/kg; Vd [20]: 2.2 L/kg; AUC (Homo sapiens [21]): 95.2 ng·h/mL
1.66	241	CCc1c2nc(-c3cc(S(=O)(=O)N4CCN(CC)CC4)cnc3OCCOC)[nH]c(=O)c2nn1C1CCOCC1	
2.44	404	CCc1c2nc(-c3cc(S(=O)(=O)N4CCN(CC)CC4)cnc3OCC(C)C)[nH]c(=O)c2nn1CCCN(C)C	
3.7		CCOc1ncc(S(=O)(=O)N2CCN(CC)CC2)cc1-c1nc2c3n(nc2c(=O)[nH]1)CCCC3C (single isomer, unassigned; (-)) [listing 2 of 2 here]	
2.76		CCN1CCN(S(=O)(=O)c2cnc(OCCOC)c(-c3nc4c5n(nc4c(=O)[nH]3)CCCC5C)c2)CC1 (single isomer, unassigned; (+)) [listing 2 of 2 here]	
0.75	309	CCc1c2nc(-c3cc(S(=O)(=O)N4CCN(CC)CC4)cnc3OCc3ccccn3)[nH]c(=O)c2nn1CCOC	
10.8	70	CCOc1ncc(S(=O)(=O)N2CCN(CC)CC2)cc1-c1nc2c3n(nc2c(=O)[nH]1)CCCC3	
0.69	204	CCc1c2nc(-c3cc(S(=O)(=O)N4CCN(CC)CC4)cnc3OCC(C)C)[nH]c(=O)c2nn1CCOC	logD [1]: 2.9; half-life [3]: 7 min; Papp A→B at 25 µM [4]: 40 ×10⁻⁶ cm/s; Ratio (Caco-2): 1.1
15.8	28	CCOc1ncc(S(=O)(=O)N2CCN(CC)CC2)cc1-c1nc2c(CC)n(C3CNC3)nc2c(=O)[nH]1	
0.86	184	CCOc1ncc(S(=O)(=O)N2CCN(CC)CC2)cc1-c1nc2c(CC)n(CCN3CCOCC3)nc2c(=O)[nH]1	logD [1]: 1.6; half-life [3]: 18 min; Papp A→B at 25 µM [4]: 2.5 ×10⁻⁶ cm/s; Ratio (Caco-2): 11.2
1.36	354	CCc1c2nc(-c3cc(S(=O)(=O)N4CCN(CC)CC4)cnc3OCCOC)[nH]c(=O)c2nn1C(C)C	
3.35		CCOc1ncc(S(=O)(=O)N2CCN(CC)CC2)cc1-c1nc2c3n(nc2c(=O)[nH]1)CCCC3C (single isomer, unassigned; (+)) [listing 2 of 2 here]	
4.35	165	CCCn1nc2c(=O)[nH]c(-c3cc(S(=O)(=O)N4CCN(C)CC4)cnc3OCCOC)nc2c1CC	
0.69	51	CCCOc1ncc(S(=O)(=O)N2CCN(CC)CC2)cc1-c1nc2c(CC)n(CCOC)nc2c(=O)[nH]1	
2.89	237	CCc1c2nc(-c3cc(S(=O)(=O)N4CCN(C)CC4)cnc3OCCOC)[nH]c(=O)c2nn1CC(C)C	logD [1]: 2.3; half-life [3]: 28 min; Papp A→B at 25 µM [4]: 19 ×10⁻⁶ cm/s; Ratio (Caco-2): 2.2
8.2	52	CCOc1ncc(S(=O)(=O)N2CCN(CC)CC2)cc1-c1nc2c(CC)n(C3CN(C)C3)nc2c(=O)[nH]1	
1.96		CCN1CCN(S(=O)(=O)c2cnc(OCCOC)c(-c3nc4c5n(nc4c(=O)[nH]3)CCCC5C)c2)CC1 (single isomer, unassigned; (-)) [listing 2 of 2 here]	logD [1]: 1.6; half-life [7]: 90 min; clearance [12]: 20 mL/min/kg; bioavailability [14]: 18%; half-life [3]: 11.2 min; Papp A→B at 25 µM [4]: 24 ×10⁻⁶ cm/s; Ratio (Caco-2): 1.5; Vd [19]: 2.6 L/kg
